# Measured values as given in ChEMBL document CHEMBL1121368, “7-(Aminoacyl) and 7-(aminoalkyl) derivatives of 1,2,6,7-tetrahydroindolo[1,7-ab][1,5]benzodiazepines as potential antidepressant agents” (1980).
# The source made the active and inactive calls. The calls are words filed in the database; no cut-off is given here.
# Test system: not listed separately
# Assay: Evaluated for antidepressant activity by its ability to inhibit tetrabenazine-induced (TBZ) ptosis in mice
# Assay type: functional
# Settings: Mus musculus
# Method in brief: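 Mice given tetrabenazine to induce ptosis; inhibition of ptosis scored. Compounds were screened at 20 mg/kg ip. […] ">20" marks activity at the 20 mg/kg ip screening dose without a dose-response run.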
row,SMILES,ED50 [mg/kg]
1,CN(C)CCC(=O)N1c2ccccc2N2CCc3cccc(c32)C1C1CCCCC1.Cl (stereo unspecified),> 20
2,CNCC(=O)N1Cc2cccc3c2N(CC3)c2ccccc21,> 20
3,CN(C)CC(=O)N1Cc2cccc3c2N(CC3)c2ccccc21,> 20
4,Br.Br.CC1c2cccc3c2N(CC3)c2ccccc2N1CCN (stereo unspecified),2.2
5,CC1c2cccc3c2N(CC3)c2ccccc2N1C(=O)CCN(C)C (stereo unspecified),16
6,Br.CC1c2cccc3c2N(CC3)c2ccccc2N1CCN(C)C (stereo unspecified),5
7,CN(C)CCCN1Cc2cccc3c2N(CC3)c2ccccc21.Cl.Cl,16
8,Br.Br.CCCNCCN1c2ccccc2N2CCc3cccc(c32)C1C (stereo unspecified),> 20
9,CNCCC(=O)N1c2ccccc2N2CCc3cccc(c32)C1C (stereo unspecified),4
10,CC1c2cccc3c2N(CC3)c2ccccc2N1C(=O)CN(C)C (stereo unspecified),13.5
11,Br.Br.CNCCN1c2ccccc2N2CCc3cccc(c32)C1C (stereo unspecified),8
12,Br.Br.CNCCCN1Cc2cccc3c2N(CC3)c2ccccc21,1.5
13,CCCNCCC(=O)N1c2ccccc2N2CCc3cccc(c32)C1C.Cl (stereo unspecified),> 20
14,CN(C)CCC=C1c2ccccc2CCc2ccccc21 [AMITRIPTYLINE],4.5
15,CC1c2cccc3c2N(CC3)c2ccccc2N1C(=O)CCN1CCN(c2ccccc2)CC1 (stereo unspecified),> 20
16,CNCC(=O)N1c2ccccc2N2CCc3cccc(c32)C1C (stereo unspecified),2
17,CN(C)CCC(=O)N1Cc2cccc3c2N(CC3)c2ccccc21,> 20
18,CC1c2cccc3c2N(CC3)c2ccccc2N1C(=O)CCCN(C)C.Cl (stereo unspecified),> 20
19,CCCNCC(=O)N1c2ccccc2N2CCc3cccc(c32)C1C (stereo unspecified),> 20
20,CN(C)CCN1c2ccccc2N2CCc3cccc(c32)C1CCc1ccccc1.O=C(O)C(=O)O (stereo unspecified),> 20
21,CC1c2cccc3c2N(CC3)c2ccccc2N1C(=O)CCN1CCCCC1 (stereo unspecified),> 20
22,CCN(CC)CCC(=O)N1c2ccccc2N2CCc3cccc(c32)C1C (stereo unspecified),> 20
23,CNCCN1Cc2cccc3c2N(CC3)c2ccccc21.O=C(O)C(=O)O,> 20
24,CNCCCN1c2ccccc2CCc2ccccc21 [DESIPRAMINE],1.5
25,CNCCCN1c2ccccc2N2CCc3cccc(c32)C1C.Cl.Cl (stereo unspecified),9.5

# Organism: Mus musculus
# Assay: Evaluated for antidepressant activity by its ability to inhibit tetrabenazine-induced (TBZ) ptosis in mice; Inactive
# Assay type: functional, organism-based
# Settings: not given
row,SMILES,ED50
1,CNCCCN1c2ccccc2N2CCc3cc(Cl)cc(c32)C1C (stereo unspecified),inactive
2,CC1c2cc(Cl)cc3c2N(CC3)c2ccccc2N1C(=O)CCN(C)C (stereo unspecified),inactive
3,CC1c2cc(Cl)cc3c2N(CC3)c2ccccc2N1C(=O)CN(C)C (stereo unspecified),inactive
4,CNCCN1c2ccccc2N2CCc3cc(Cl)cc(c32)C1C (stereo unspecified),inactive
5,CNCCC(=O)N1c2ccccc2N2CCc3cc(Cl)cc(c32)C1C (stereo unspecified),inactive
6,CNCC(=O)N1c2ccccc2N2CCc3cc(Cl)cc(c32)C1C (stereo unspecified),inactive
